Tests used:
α-glucosidase = α-glucosidase (Saccharomyces cerevisiae, UniProt P53341); test: α-glucosidase inhibitory activity; format: biochemical; conditions: read-out: glucosidase inhibition IC50 ± SEM; mean ± SEM
[1] = tested on: streptozotocin-induced diabetic Wistar rats; test: serum profile; format: in vivo, Wistar albino rats; conditions: STZ-diabetic rats; for (ALP) IU / (SGOT) IU / (SGPT) IU: serum
Summary of the method: (§1)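 STZ-diabetic Wistar rats (n = 8 per group) received test compound at 10 or 20 mg/kg p.o., or glibenclamide 500 μg/kg p.o., once daily for 28 days; controls received vehicle. On day 28, rats were anesthetised with pentobarbital sodium (35 mg/kg) and blood was drawn by cardiac puncture. Serum ALP, SGPT, SGOT, LDL, HDL, TG, total cholesterol, creatinine and insulin were measured. Means ± SEM, one-way ANOVA with Dunnett's test.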

Balb/C mice = test: acute toxicity study in mice; format: in vivo; conditions: for mortality: maximum oral dose of 2000 mg/kg (b.w.); for toxic effects (diarrhea, convulsions, lethargy, sleeping, salivation, tremor): oral up to 2000 mg/kg, observed daily for 2 weeks
Summary of the method: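 Two-phase modified Lorke protocol in Balb/C mice (20–25 g), four per group. Phase 1: control given Tween-80 (2%); other groups received oral test compound at 100, 500 or 1000 mg/kg. Phase 2: oral doses of 1250, 1500 and 2000 mg/kg. Animals observed for the first 24 h, then daily for 2 weeks for diarrhea, convulsions, lethargy, sleeping, salivation and tremors, with mortality monitored.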

[2] = tested on: overnight fasted normal rats; test: oral glucose tolerance test; format: in vivo, Wistar albino rats; conditions: OGTT, glucose 3 g/kg oral
[3] = tested on: streptozotocin-induced diabetic Wistar rats; test: lipid profile in streptozotocin-induced diabetes; format: in vivo, Wistar albino rats; conditions: STZ-diabetic rats
Summary of the method: as §1

[4] = body weight of STZ-induced diabetic rats; format: in vivo, Wistar albino rats; conditions: for body weight, day 1: day 1, in g (unit assumed); for body weight, day 7: day 7, in g (unit assumed); for body weight, day 14: day 14, in g (unit assumed); for body weight, day 21: day 21, in g (unit assumed); for body weight, day 28: day 28, in g (unit assumed)
Summary of the method: (§2)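 Male Wistar albino rats (170–200 g, 8–10 weeks), fasted overnight, given STZ 50 mg/kg i.p. in 0.1 M citrate buffer, then 10% glucose for 3 days. Tail-vein glucose by glucometer at 72 h; >250 mg/dL counted as diabetic. Body weight and blood glucose on days 1, 7, 14, 21 and 28. Means ± SEM, one-way ANOVA with Dunnett's test.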

[5] = tested on: streptozotocin-induced diabetic Wistar rats; test: antidiabetic activity: blood glucose in STZ-induced diabetes; format: in vivo, Wistar albino rats
Summary of the method: as §2

[6] = 20 mg/kg p.o. once daily, day 28, 20 mg/kg

Sequence of α-glucosidase (P53341 whole entry): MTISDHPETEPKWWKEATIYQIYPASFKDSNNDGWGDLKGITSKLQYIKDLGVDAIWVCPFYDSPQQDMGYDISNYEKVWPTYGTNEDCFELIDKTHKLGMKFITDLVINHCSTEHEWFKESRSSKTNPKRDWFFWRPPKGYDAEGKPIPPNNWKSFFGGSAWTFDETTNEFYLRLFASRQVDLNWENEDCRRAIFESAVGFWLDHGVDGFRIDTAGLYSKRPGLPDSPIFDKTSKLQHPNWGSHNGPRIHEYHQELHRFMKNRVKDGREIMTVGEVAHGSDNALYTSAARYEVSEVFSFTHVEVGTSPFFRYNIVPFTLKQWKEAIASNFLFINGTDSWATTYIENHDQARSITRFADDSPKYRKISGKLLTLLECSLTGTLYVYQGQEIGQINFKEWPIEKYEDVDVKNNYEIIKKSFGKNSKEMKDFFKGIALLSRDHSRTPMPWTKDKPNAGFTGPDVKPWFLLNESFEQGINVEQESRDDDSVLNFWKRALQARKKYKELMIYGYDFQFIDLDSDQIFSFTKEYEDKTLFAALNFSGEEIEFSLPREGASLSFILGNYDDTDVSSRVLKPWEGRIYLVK

1-Phenyl-3-(4-(4-(p-tolyl)-2,3-dihydrobenzo[b][1,5]thiazepin-2-yl)phenyl)prop-2-en-1-one [6B]
IC50 (α-glucosidase): 3.63 ± 0.36 µM
insulin level ([1]; 10 mg/kg for 28 days): 0.658 ± 0.31 ng/mL
serum creatinine ([1]; 10 mg/kg for 28 days): 0.82 ± 0.22 mg/dL
(ALP) IU ([1]; 10 mg/kg for 28 days): 214.19 ± 4.11 IU
(SGOT) IU ([1]; 10 mg/kg for 28 days): 25.81 ± 2.16 IU
(SGPT) IU ([1]; 10 mg/kg for 28 days): 25.90 ± 2.11 IU
insulin level ([1]; 20 mg/kg for 28 days): 0.667 ± 0.40 ng/mL
serum creatinine ([1]; 20 mg/kg for 28 days): 0.75 ± 0.30 mg/dL
(ALP) IU ([1]; 20 mg/kg for 28 days): 204.71 ± 4.13 IU
(SGOT) IU ([1]; 20 mg/kg for 28 days): 22.31 ± 2.17 IU
(SGPT) IU ([1]; 20 mg/kg for 28 days): 23.01 ± 2.11 IU
mortality (Balb/C mice): no mortality
toxic effects (diarrhea, convulsions, lethargy, sleeping, salivation, tremor) (Balb/C mice): no toxic effects
blood glucose level, 0 min ([2]; dose 10 mg/kg): 103.41 ± 4.05 mg/dL
blood glucose level, 30 min ([2]; dose 10 mg/kg): 125.39 ± 4.10 mg/dL
blood glucose level, 60 min ([2]; dose 10 mg/kg): 120.41 ± 4.81 mg/dL
blood glucose level, 90 min ([2]; dose 10 mg/kg): 112.61 ± 4.81 mg/dL
blood glucose level, 120 min ([2]; dose 10 mg/kg): 114.91 ± 4.59 mg/dL
blood glucose level, 0 min ([2]; dose 20 mg/kg): 100.93 ± 4.11 mg/dL
blood glucose level, 30 min ([2]; dose 20 mg/kg): 119.91 ± 4.62 mg/dL
blood glucose level, 60 min ([2]; dose 20 mg/kg): 121.66 ± 4.31 mg/dL
blood glucose level, 90 min ([2]; dose 20 mg/kg): 111.22 ± 4.21 mg/dL
blood glucose level, 120 min ([2]; dose 20 mg/kg): 109.78 ± 5.01 mg/dL
LDL ([3]; 10 mg/kg for 28 days): 130.21 ± 3.99 mg/dL
TG ([3]; 10 mg/kg for 28 days): 145.21 ± 4.98 mg/dL
total CH ([3]; 10 mg/kg for 28 days): 151.07 ± 4.92 mg/dL
HDL ([3]; 10 mg/kg for 28 days, 10 mg/kg): 44.89 ± 3.01 mg/dL
LDL ([3]; 20 mg/kg for 28 days): 113.41 ± 4.71 mg/dL
TG ([3]; 20 mg/kg for 28 days): 116.82 ± 4.41 mg/dL
total CH ([3]; 20 mg/kg for 28 days): 137.11 ± 3.71 mg/dL
HDL ([3]; 20 mg/kg for 28 days, 20 mg/kg): 52.07 ± 2.69 mg/dL
body weight, day 1 ([4]; 10 mg/kg): 190.0 ± 3.98
body weight, day 7 ([4]; 10 mg/kg): 182.5 ± 4.19
body weight, day 14 ([4]; 10 mg/kg): 187.1 ± 4.88
body weight, day 21 ([4]; 10 mg/kg): 183.4 ± 4.60
body weight, day 28 ([4]; 10 mg/kg): 180.9 ± 4.23
body weight, day 1 ([4]; 20 mg/kg): 194.1 ± 4.41
body weight, day 7 ([4]; 20 mg/kg): 189.3 ± 4.61
body weight, day 14 ([4]; 20 mg/kg): 190.3 ± 4.71
body weight, day 21 ([4]; 20 mg/kg): 186.7 ± 3.96
body weight, day 28 ([4]; 20 mg/kg): 184.3 ± 4.33
blood glucose level, day 1 ([5]; 10 mg/kg p.o. once daily): 381.40 ± 4.30 mg/dL
blood glucose level, day 7 ([5]; 10 mg/kg p.o. once daily, day 7, 10 mg/kg): 280.90 ± 4.66 mg/dL
blood glucose level, day 14 ([5]; 10 mg/kg p.o. once daily, day 14, 10 mg/kg): 205.31 ± 4.01 mg/dL
blood glucose level, day 21 ([5]; 10 mg/kg p.o. once daily, day 21, 10 mg/kg): 150.45 ± 4.92 mg/dL
blood glucose level, day 28 ([5]; 10 mg/kg p.o. once daily, day 28): 135.67 ± 3.89 mg/dL
blood glucose level, day 1 ([5]; 20 mg/kg p.o. once daily): 380.30 ± 4.78 mg/dL
blood glucose level, day 7 ([5]; 20 mg/kg p.o. once daily, day 7, 20 mg/kg): 228.44 ± 5.06 mg/dL
blood glucose level, day 14 ([5]; 20 mg/kg p.o. once daily, day 14, 20 mg/kg): 166.09 ± 4.46 mg/dL
blood glucose level, day 21 ([5]; 20 mg/kg p.o. once daily, day 21, 20 mg/kg): 129.71 ± 4.09 mg/dL
blood glucose level, day 28 [5, 6]: 111.81 ± 4.08 mg/dL

N,N-Dimethyl-4-(4-(p-tolyl)-2,3-dihydrobenzo[b][1,5]thiazepin-2-yl)aniline [14B]
IC50 (α-glucosidase): 3.34 ± 0.27 µM
insulin level ([1]; 10 mg/kg for 28 days): 0.690 ± 0.27 ng/mL
serum creatinine ([1]; 10 mg/kg for 28 days): 0.75 ± 0.36 mg/dL
(ALP) IU ([1]; 10 mg/kg for 28 days): 210.98 ± 4.39 IU
(SGOT) IU ([1]; 10 mg/kg for 28 days): 25.56 ± 2.18 IU
(SGPT) IU ([1]; 10 mg/kg for 28 days): 25.08 ± 2.78 IU
insulin level ([1]; 20 mg/kg for 28 days): 0.697 ± 0.34 ng/mL
serum creatinine ([1]; 20 mg/kg for 28 days): 0.72 ± 0.30 mg/dL
(ALP) IU ([1]; 20 mg/kg for 28 days): 203.51 ± 4.34 IU
(SGOT) IU ([1]; 20 mg/kg for 28 days): 22.20 ± 2.21 IU
(SGPT) IU ([1]; 20 mg/kg for 28 days): 22.82 ± 2.91 IU
mortality (Balb/C mice): no mortality
toxic effects (diarrhea, convulsions, lethargy, sleeping, salivation, tremor) (Balb/C mice): no toxic effects
blood glucose level, 0 min ([2]; dose 10 mg/kg): 104.21 ± 4.67 mg/dL
blood glucose level, 30 min ([2]; dose 10 mg/kg): 124.02 ± 4.01 mg/dL
blood glucose level, 60 min ([2]; dose 10 mg/kg): 119.33 ± 4.63 mg/dL
blood glucose level, 90 min ([2]; dose 10 mg/kg): 114.98 ± 4.03 mg/dL
blood glucose level, 120 min ([2]; dose 10 mg/kg): 116.49 ± 4.71 mg/dL
blood glucose level, 0 min ([2]; dose 20 mg/kg): 103.87 ± 4.18 mg/dL
blood glucose level, 30 min ([2]; dose 20 mg/kg): 119.61 ± 4.55 mg/dL
blood glucose level, 60 min ([2]; dose 20 mg/kg): 116.20 ± 4.78 mg/dL
blood glucose level, 90 min ([2]; dose 20 mg/kg): 112.69 ± 4.11 mg/dL
blood glucose level, 120 min ([2]; dose 20 mg/kg): 111.61 ± 4.97 mg/dL
HDL ([3]; 10 mg/kg for 28 days): 45.25 ± 2.15 mg/dL
LDL ([3]; 10 mg/kg for 28 days): 129.08 ± 4.06 mg/dL
TG ([3]; 10 mg/kg for 28 days): 144.11 ± 4.39 mg/dL
total CH ([3]; 10 mg/kg for 28 days, 10 mg/kg): 149.08 ± 4.12 mg/dL
HDL ([3]; 20 mg/kg for 28 days): 55.21 ± 2.66 mg/dL
LDL ([3]; 20 mg/kg for 28 days): 110.41 ± 3.90 mg/dL
TG ([3]; 20 mg/kg for 28 days): 115.24 ± 4.13 mg/dL
total CH ([3]; 20 mg/kg for 28 days, 20 mg/kg): 135.11 ± 4.02 mg/dL
body weight, day 1 ([4]; 10 mg/kg): 188.5 ± 4.07
body weight, day 7 ([4]; 10 mg/kg): 186.8 ± 4.39
body weight, day 14 ([4]; 10 mg/kg): 187.1 ± 4.33
body weight, day 21 ([4]; 10 mg/kg): 181.6 ± 4.21
body weight, day 28 ([4]; 10 mg/kg): 179.3 ± 4.41
body weight, day 1 ([4]; 20 mg/kg): 189.1 ± 4.19
body weight, day 7 ([4]; 20 mg/kg): 188.5 ± 4.21
body weight, day 14 ([4]; 20 mg/kg): 189.2 ± 4.66
body weight, day 21 ([4]; 20 mg/kg): 183.4 ± 4.18
body weight, day 28 ([4]; 20 mg/kg): 182.5 ± 4.58
blood glucose level, day 1 ([5]; 10 mg/kg p.o. once daily): 369.82 ± 4.12 mg/dL
blood glucose level, day 7 ([5]; 10 mg/kg p.o. once daily, day 7): 294.04 ± 4.67 mg/dL
blood glucose level, day 14 ([5]; 10 mg/kg p.o. once daily, day 14): 196.39 ± 4.12 mg/dL
blood glucose level, day 21 ([5]; 10 mg/kg p.o. once daily, day 21): 151.11 ± 4.39 mg/dL
blood glucose level, day 28 ([5]; 10 mg/kg p.o. once daily, day 28, 10 mg/kg): 134.20 ± 4.21 mg/dL
blood glucose level, day 1 ([5]; 20 mg/kg p.o. once daily): 370.33 ± 3.98 mg/dL
blood glucose level, day 7 ([5]; 20 mg/kg p.o. once daily, day 7): 231.69 ± 5.20 mg/dL
blood glucose level, day 14 ([5]; 20 mg/kg p.o. once daily, day 14): 158.26 ± 4.67 mg/dL
blood glucose level, day 21 ([5]; 20 mg/kg p.o. once daily, day 21): 127.21 ± 4.81 mg/dL
blood glucose level, day 28 [5, 6]: 109.71 ± 4.23 mg/dL
